For data set [1], the system named is Mus musculus. Briefly: Antitumor activity against E0771 mammary adenocarcinoma in mice at 30 mg/kg(5 days) was determined and […] at day 14 was reported. It is filed as functional.
For data set [2], the target named is T1, Folylpolyglutamate synthase, mitochondrial (Mus musculus) (UniProt P48760).
T1 sequence (whole entry): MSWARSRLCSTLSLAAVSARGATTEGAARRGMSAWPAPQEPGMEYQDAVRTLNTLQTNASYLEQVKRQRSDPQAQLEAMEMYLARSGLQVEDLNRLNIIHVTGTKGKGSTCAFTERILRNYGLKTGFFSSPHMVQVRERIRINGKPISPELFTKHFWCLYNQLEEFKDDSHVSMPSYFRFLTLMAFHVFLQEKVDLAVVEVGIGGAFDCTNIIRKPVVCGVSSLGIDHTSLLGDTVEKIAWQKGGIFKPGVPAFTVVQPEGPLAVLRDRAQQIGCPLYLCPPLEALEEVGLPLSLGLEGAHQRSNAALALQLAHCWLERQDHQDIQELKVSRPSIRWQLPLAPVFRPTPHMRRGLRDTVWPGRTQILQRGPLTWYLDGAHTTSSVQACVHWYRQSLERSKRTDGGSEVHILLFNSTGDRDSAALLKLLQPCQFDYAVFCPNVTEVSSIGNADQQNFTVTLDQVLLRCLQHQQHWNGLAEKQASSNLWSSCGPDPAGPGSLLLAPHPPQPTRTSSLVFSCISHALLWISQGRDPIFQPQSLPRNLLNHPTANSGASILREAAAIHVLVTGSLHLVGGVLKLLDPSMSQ
In words: Specific activity of L1210 Folyl-polyglutamate synthase. Put shortly:
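FPGS from L1210 cells was assayed by [³H]glutamate ligation, like the human enzyme assay. Each folate substrate was at 100 μM, and only specific activity was measured.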

For data set [3], the system named is Mus musculus. Briefly: Antitumor activity against E0771 mammary adenocarcinoma in mice at 6 mg/kg(5 days) was determined and […] at day 7 was reported. The format is functional. The method, boiled down: (§1)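 E0771 mammary adenocarcinoma implanted in mice, five mice per group. Treatment was given daily for 5 days, starting day 3 after implantation. Tumor volume was calculated as 4/3πr³ and averaged on days 7, 10 and 14. T/C (%) is the treated/control tumor volume. Toxic deaths were recorded.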

Data set [4] concerns Mus musculus. In words: Antitumor activity against E0771 mammary adenocarcinoma in mice at 30 mg/kg(5 days) was determined and tumor volume at day 14 was reported. The format is functional.
The next data set deals with HL-60. Briefly: Tested for the ability to inhibit growth in vitro against HL60. It is filed as functional, cell-based. The note with it: Homo sapiens.
Data set [5] relates to CCRF S-180. Briefly: Tested for the ability to inhibit growth in vitro against S180 cells. The format is functional, cell-based. As to conditions: Mus musculus.
The subject of data set [6] is Mus musculus. In words: Antitumor activity against E0771 mammary adenocarcinoma in mice at 3 mg/kg(5 days) was determined and tumor volume at day 10 was reported. It is filed as functional. Put shortly: (§2)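 Mice bearing implanted E0771 mammary adenocarcinoma, five per test group. Dosing was daily for 5 days, starting on day 3 after implantation. Tumor volume (mm³) was calculated as 4/3πr³ and is also expressed as treated/control (%).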

Data set [7] concerns Mus musculus. In words: Antitumor activity against E0771 mammary adenocarcinoma in mice at 100 mg/kg(5 days) was determined and […] at day 14 was reported. It is filed as functional.
The test system of data set [8] is Mus musculus. In words: Antitumor activity against E0771 mammary adenocarcinoma in mice at 6 mg/kg(5 days) was determined and tumor volume at day 10 was reported. The format is functional. The method, boiled down:
as §2

Data set [9] relates to Mus musculus. In words: Antitumor activity against E0771 mammary adenocarcinoma in mice at 3 mg/kg(5 days) was determined and […] at day 7 was reported. It is filed as functional. The method, boiled down: as §1
Data set [10] deals with Mus musculus. Briefly: Antitumor activity against E0771 mammary adenocarcinoma in mice at 100 mg/kg(5 days) was determined and tumor volume at day 14 was reported. The format is functional. Put shortly: as §2
For data set [11], the system named is L1210. In words: Tested for transport into L1210 cells measured as cell influx. It is filed as functional, cell-based, Mus musculus.
The test system of data set [12] is Mus musculus. Briefly: Antitumor activity against E0771 mammary adenocarcinoma in mice at 3 mg/kg(5 days) was determined and […] at day 10 was reported. It is filed as functional. The method, boiled down:
as §1

Data set [13] has as its system L1210. In words: Tested for the ability to inhibit growth in vitro against L1210. The format is functional, cell-based. As to conditions: Mus musculus.
Data set [14] deals with Mus musculus. In words: Antitumor activity against E0771 mammary adenocarcinoma in mice at 6 mg/kg(5 days) was determined and tumor volume at day 7 was reported. It is filed as functional. The method, boiled down: as §2
Data set [15] deals with Mus musculus. Briefly: Antitumor activity against E0771 mammary adenocarcinoma in mice at 3 mg/kg(5 days) was determined and tumor volume at day 7 was reported. It is filed as functional. Put shortly:
as §2

Data set [16] concerns Mus musculus. Briefly: Antitumor activity against E0771 mammary adenocarcinoma in mice at 6 mg/kg(5 days) was determined and […] at day 10 was reported. The format is functional. Put shortly:
as §1

The test system of data set [17] is Folyl-polyglutamate synthase. Briefly: Michaelis-Menten constant was determined against CCRF-CEM Folyl-polyglutamate synthase. The format is ADME. The note with it: human, folylpolyglutamate synthase from CCRF-CEM cells. Put shortly: (§3)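 FPGS from CCRF-CEM cells: freeze-thawed lysates fractionated by (NH₄)₂SO₄ (0–40% saturation pellet) and gel sieving, stored at –90 °C in 20% glycerol, free of detectable γ-glutamyl hydrolase. Product was separated on DEAE-cellulose minicolumns. Run in duplicate or triplicate, and each experiment was repeated at least once.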

For another data set, the system named is CCRF-CEM. Briefly: Percent inhibition of Folyl-polyglutamate synthase from CCRF-CEM cells. The format is cell-based. Also on record: concentration or dose not given beside the values. As to conditions: Homo sapiens, dose or concentration not given here. The method, boiled down: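 FPGS was partially purified from CCRF-CEM cells by (NH₄)₂SO₄ fractionation and gel sieving, with no detectable γ-glutamyl hydrolase. Product was separated on DEAE-cellulose. Percent inhibition is reported.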

The target of another data set is T2, Dihydrofolate reductase (Mus musculus, UniProt P00375).
T2 sequence (P00375 whole entry): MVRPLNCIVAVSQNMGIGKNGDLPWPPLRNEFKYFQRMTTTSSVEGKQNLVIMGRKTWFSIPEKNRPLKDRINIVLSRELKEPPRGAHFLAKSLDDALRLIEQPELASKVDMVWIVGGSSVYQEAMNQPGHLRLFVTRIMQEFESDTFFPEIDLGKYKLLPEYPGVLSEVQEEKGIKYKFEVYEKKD
Briefly: Inhibitory activity of Dihydrofolate reductase in L1210 cells. The format is cell-based.

Data set [18] deals with Mus musculus. Briefly: Antitumor activity against E0771 mammary adenocarcinoma in mice at 12 mg/kg(5 days) was determined and tumor volume at day 10 was reported. The format is functional. Put shortly: as §2
Data set [19] relates to Mus musculus. In words: Antitumor activity against E0771 mammary adenocarcinoma in mice at 12 mg/kg(5 days) was determined and tumor volume at day 14 was reported. The format is functional. The method, boiled down:
as §2

In data set [20] the test system is Mus musculus. Briefly: Antitumor activity against E0771 mammary adenocarcinoma in mice at 24 mg/kg(5 days) was determined and tumor volume at day 7 was reported. It is filed as functional. The method, boiled down:
as §2

The nature of data set [21]: Activity relative to saturating aminopterine at 100 uM against CCRF-CEM Folyl-polyglutamate synthetase. It is filed as ADME. As to conditions: human. The method, boiled down: as §3
Data set [22] relates to Mus musculus. In words: Antitumor activity against E0771 mammary adenocarcinoma in mice at 12 mg/kg (5 days) was determined and […] at day 14 was reported. The format is functional.
The test system of data set [23] is Mus musculus. Briefly: Antitumor activity against E0771 mammary adenocarcinoma in mice at 24 mg/kg(5 days) was determined and […] at day 10 was reported. It is filed as functional.
The subject of data set [24] is CCRF S-180. In words: Tested for the ability to inhibit growth in vitro against S180. The format is functional, cell-based. The note with it: Mus musculus.
Data set [25] has as its system Mus musculus. Briefly: Antitumor activity against E0771 mammary adenocarcinoma in mice at 24 mg/kg(5 days) was determined and […] at day 7 was reported. The format is functional. The method, boiled down:
as §1

The test system of data set [26] is Mus musculus. Briefly: Antitumor activity against E0771 mammary adenocarcinoma in mice at 24 mg/kg(5 days) was determined and tumor volume at day 10 was reported. The format is functional. The method, boiled down: as §2
For data set [27], the system named is Mus musculus. Briefly: Antitumor activity against E0771 mammary adenocarcinoma in mice at 24 mg/kg(5 days) was determined and […] at day 14 was reported. It is filed as functional.
Data set [28] deals with Mus musculus. Briefly: Antitumor activity against E0771 mammary adenocarcinoma in mice at 12 mg/kg(5 days) was determined and […] at day 7 was reported. The format is functional.
The subject of data set [29] is Mus musculus. In words: Antitumor activity against E0771 mammary adenocarcinoma in mice at 12 mg/kg (5 days) was determined and […] at day 10 was reported. It is filed as functional. The method, boiled down:
as §1

The subject of data set [30] is Mus musculus. In words: Antitumor activity against E0771 mammary adenocarcinoma in mice at 12 mg/kg(5 days) was determined and tumor volume at day 7 was reported. The format is functional. The method, boiled down:
as §2

For data set [31], the system named is Mus musculus. Briefly: Antitumor activity against E0771 mammary adenocarcinoma in mice at 24 mg/kg(5 days) was determined and tumor volume at day 14 was reported. It is filed as functional. Put shortly:
as §2

The values below come from ChEMBL document CHEMBL1126566, “Studies on analogues of classical antifolates bearing the naphthoyl group in place of benzoyl in the side chain” (J Med Chem, 1993).

With `CN(Cc1cnc2nc(N)nc(N)c2n1)c1ccc(C(=O)N[C@@H](CCC(=O)O)C(=O)O)cc1` [METHOTREXATE], the T/C in the data set on Mus musculus [1] turned out to be 31%; in the data set on Mus musculus [3] it was 49%; in the data set on Mus musculus [7], 83%; in the data set with Mus musculus [9], 81%; with Mus musculus [12] it was 100%; in the data set on Mus musculus [16], 30%. The Specific activity (pM hr-1 (mg of protein)-1) in data set [2] was determined as 0.38. Besides, the Tumor volume in the data set with Mus musculus [4] is 540 mm**3; with Mus musculus [6], 624 mm**3; with Mus musculus [8], 187 mm**3; with Mus musculus [10] it was 1437 mm**3; in the data set on Mus musculus [14], 108 mm**3; in the data set on Mus musculus [15] it was 180 mm**3. For the same compound, the half-inhibitory concentration (IC50) with HL-60 worked out at 8.1 nM; in the data set on CCRF S-180 [5], 10 nM; in the data set on L1210 [13] it was 9 nM. In the data set on L1210 [11], this compound gave a Ki of 3930 nM. Moreover, the Km in [17] was 42 µM.

In turn, `Cc1c(CN(C)c2ccc(C(=O)NC(CCC(=O)O)C(=O)O)c3ccccc23)cnc2nc(N)nc(N)c12` (configuration not stated) registered an inhibition in the data set on CCRF-CEM of 10%. The IC50 in the data set with HL-60 amounted to 0.56 nM; in the data set with CCRF S-180 [24], 2.6 nM; with L1210 [13], 2.4 nM. Also, the figures for the inhibition constant Ki on Dihydrofolate reductase and in the data set on L1210 [11] were 0.00484 nM and 660 nM, respectively. Also, the Tumor volume was 333 mm**3 in the data set on Mus musculus [18]; 1048 mm**3 in the data set on Mus musculus [19]; 87 mm**3 in the data set with Mus musculus [20]; 119 mm**3 in the data set on Mus musculus [26]; 108 mm**3 with Mus musculus [30]; 493 mm**3 with Mus musculus [31]. Also, the “Relative Vmax” value in data set [21] is reported as 0.04. The T/C in the data set on Mus musculus [22] is 60%; with Mus musculus [23] it was 19%; in the data set with Mus musculus [25], 39%; in the data set with Mus musculus [27], 28%; in the data set with Mus musculus [28], 49%; in the data set with Mus musculus [29], 53%.

Broadly, the T/C is the ratio of treated to control. As a reminder, the IC50 is the concentration that gives 50% inhibition. In general, Ki refers to the equilibrium dissociation constant of an inhibitor or competing ligand from its target. As a reminder, the Km is the substrate concentration at which the rate is half of its maximum. A word on the inhibition: it is the relative decrease from the control value, in per cent.
